Assay outcomes (PubChem BioAssay)
A1 inh: inhibitors of the anti-apoptotic protein A1, read as caspase activation; MEF A1-2A-BIM cells, Caspase-Glo 3/7 luminescence, 3 h; percent of clofoctol response, vehicle zero; caspase activation, % (no concentration beside the values); 330,000 tested, 0.066% active; AID 2462;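 active = over half of replicate activation scores above 10%, or exactly half above 10 with the replicate mean above 10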
CHOP inhibitor: inhibitors of CHOP induction in ER stress response | 220,000 tested, 3.8% active | inhibition, % at 10 µM | CHO-K1 CHOP-promoter luciferase, tunicamycin-induced, 15-18 h | AID 2732;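 active = compounds that reduced the stress-induced luciferase reporter signal by more than about 70% of percent inhibition, limit read from the data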;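 also: 0% = tunicamycin plus vehicle and 100% = wells without tunicamycin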
UPR XBP1 act: adaptive UPR (XBP1) activation; AID 463104; activation, % at 20 µM; CHO-XBP1 luciferase reporter, IRE1-XBP1 UPR activation, luminescence; percent of tunicamycin response, DMSO as zero; 330,000 tested, 0.33% active;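 active = versus positive control, 20 µM dose yields 30% or more activation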;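 also: 100% = tunicamycin at 10 µg/mL and 0% = DMSO only wells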
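assay system = CHO-XBP1 luciferase reporter cells | amount = 1000 cells/well | buffer or medium = F12 plus 10% FBS | compound dosing = single point, 20 µM final compound, 1% DMSO | incubation = 16-18 h cell attachment at 37 °C, then 6 h compound exposure | detection = Steady-Glo luminescence read | controls = tunicamycin 10 µg/mL and vehicle-only wells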
UPR CHOP act: activators of apoptotic arm of unfolded protein response (CHOP); CHO-CHOP luciferase reporter, UPR activation, luminescence; percent of tunicamycin response over DMSO baseline; activation, % at 10 µM; 330,000 tested, 0.34% active; AID 449763;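 active = at 10 µM dose, activation of 40% or more, normalized to positive control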;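 also: 100% = tunicamycin at 10 µg/mL and 0% = DMSO alone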
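System: CHO-CHOP luciferase reporter cell line; amount: 500 cells/well; buffer or medium: F12 medium containing 10% fetal bovine serum; incubation: 6 h compound exposure at 37 °C after overnight seeding; measured by: luciferase luminescence after 10 min with Steady-Glo reagent; evaluation: % reporter activation, DMSO baseline versus tunicamycin full activation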
* hit, by the source's call; ? = inconclusive; nt = no result given. Only a selection was taken, and hits are over-represented in it overall.

SMILES	A1 inh	CHOP inhibitor	UPR XBP1 act	UPR CHOP act
O=C(Nn1nnnc1Nc1ccccc1)C12CC3CC(CC(C3)C1)C2	-0.4	93.8*	-7.7	-0.4
Cc1cc(NC(=S)NC(=O)CC(C)C)ccc1Br	0.6	83.0*	-0.6	2.2
O=C(CSc1nnnn1-c1cccc2ccccc12)Nc1ccc(N2CCOCC2)c(Cl)c1	0.0	71.0*	0.6	-2.9
Cc1ccc(C(=O)Nc2cccc(C(F)(F)F)c2)cc1NC(=O)c1cnnc2ccccc12	-0.5	89.2*	-3.7	1.8
O=C(CCCN1C(=O)S/C(=C\c2ccccc2)C1=O)NNC(=O)c1ccccc1O	-1.2	95.2*	-4.2	-6.3
CCS(=O)(=O)N1CCN(c2nc(-c3ccccc3)cs2)CC1	-0.8	56.5	4.2	0.9
COc1cccc(-c2nnc3sc(-c4ccccc4)nn23)c1	0.8	-28.9	2.3	1.4
Nc1ccccc1Nc1cc(-c2ccccc2)nn1-c1cccc(Cl)c1	0.9	90.5*	-0.6	2.1
CCOc1ccc(NS(=O)(=O)c2ccc(NC(=S)NC(=O)CC(C)C)cc2)cc1	0.6	92.0*	1.2	-1.6
COC(=O)[C@H](CCSC)NC(=O)Cn1ccc(N)nc1=O	0.9	nt	-2.4	-0.8
NS(=O)(=O)c1ccc(CCNc2ncnc3sccc23)cc1	0.1	nt	-1.0	-2.0
CCCCc1ccc(NC(=S)NCCN2CCOCC2)cc1	-1.1	21.8	-1.2	-0.8
O=C(NCc1ccccn1)C(=O)Nc1nc(C23CC4CC(CC(C4)C2)C3)cs1	-0.3	70.5*	7.7	0.6
COc1ccc(N/C(=C2\CCCC2=O)C2CCCCC2)cc1	2.0	nt	-1.8	2.1
Cc1sc(NC(=O)c2ccco2)c(C(c2cccnc2)N2CCN(CCO)CC2)c1C (configuration not stated)	0.1	36.3	1.2	1.7
COc1cc(OC)cc(-c2c(-c3cccs3)c3cc(-c4ccc5c(c4)OCCO5)ccc3n2C)c1	0.6	nt	-3.0	2.4
O=C(Oc1ccc2cc(Br)ccc2c1)N1CCCCCC1	0.7	84.9*	8.5	3.8
CS(=O)(=O)N(CCc1ccccc1)CC(=O)N1CCN(c2ccccc2F)CC1	0.2	10.3	-2.7	-1.6
CCOC1(OCC)C(c2ccc(Cl)cc2)C(C#N)(C#N)C1(OCC)OCC (configuration not stated)	0.8	25.7	-2.6	-1.8
Cc1cc(NC(=O)C2CC2)n(-c2nc3ccccc3s2)n1	-0.6	9.6	-2.7	1.1
CC(C)CCNc1nc2c(c(=O)n(Cc3cccc(F)c3)c(=O)n2C)n1C	0.5	70.8*	-0.7	1.1
CCOc1cc(C2C3=C(CCCC3=O)OC3=C2C(=O)CCC3)cc([N+](=O)[O-])c1O	0.2	14.6	2.2	0.1
Cc1ccc(C)c(NS(=O)(=O)c2c(C)ccc3nsnc23)c1	-0.3	12.2	-0.4	0.7
CCSc1nnc(NC(=O)c2cc(C)oc2C)s1	-3.5	77.9*	2.2	4.0
C=CCNC(=S)NCC	2.4	11.2	2.2	-1.0
SMILES	A1 inh	CHOP inhibitor	UPR XBP1 act	UPR CHOP act
O=C(Nc1nnc(-c2ccc3c(c2)OCCO3)o1)c1ccc(Cc2ccccc2)cc1	nt	96.9*	-1.5	-1.7
O=c1[nH]cnc2c1cnn2Cc1ccccc1Cl	-0.9	nt	-5.0	0.4
CC1CCCCN1C(=O)c1ccc(COc2ccc([N+](=O)[O-])cc2)o1 (configuration not stated)	0.7	32.7	0.7	-1.1
COc1cc2nc(SCc3ccc(Cl)cc3Cl)n(Cc3cccs3)c(=N)c2cc1OC	0.3	36.4	-1.1	-2.0
CC(C(=O)N1CCOCC1)n1cc([N+](=O)[O-])cn1 (configuration not stated)	0.2	18.2	0.6	1.2
O=C(Cc1ccccc1F)Nc1nc(-c2cccnc2)cs1	-0.4	80.6*	1.2	3.1
CCCCOC(=O)C1=C(C)NC(=O)NC1c1ccccc1 (configuration not stated)	?	nt	-6.2	0.9
COc1ccc(-c2cc(-c3c(O)c(OC)c4occc4c3OC)[nH]n2)cc1	0.1	86.2*	2.4	2.7
CC(C)Cc1cc(C(=O)Nc2cccnc2)no1	-5.0	42.7	-0.7	-0.1
CC1=NOC(=O)/C1=C\c1ccc(-c2ccc(Br)cc2C(=O)O)o1	-0.1	-9.7	0.2	-0.8
CCc1cccc2c1NC1(CCCC1)CC2C (configuration not stated)	-0.1	91.1*	-2.8	-0.8
COc1ccccc1OCCOCCOc1c(C)cc(C)cc1Br	-0.1	28.4	-2.6	-0.4
CCc1ccc(S(=O)(=O)NCc2cn3c(C)csc3n2)s1	0.0	90.2*	-0.6	-0.4
CN(C)CC1CCCCC1OC(=O)/C=C/c1ccc(Cl)cc1Cl (configuration not stated)	-0.2	11.7	-1.4	-0.7
Cc1ccc(C)c(/C=C/C(=O)c2ccccc(=O)c2O)c1	0.7	93.1*	nt	nt
Cc1cc(Cl)ccc1OC(C)C(=O)Nc1ccc([N+](=O)[O-])cn1 (configuration not stated)	-0.2	74.8*	-4.8	0.5
S=c1nc[nH]c2c1cnn2Cc1ccccc1	-0.2	nt	-4.9	-1.0
Cc1cccc(-n2ncc3c(N4CCC(C)CC4)ncnc32)c1	-2.3	73.2*	-3.1	4.2
O=C(Cc1ccccc1F)Nc1nc(-c2ccc(F)c(F)c2)cs1	0.5	nt	1.0	6.2
COc1cc(OC)c(NC(=O)c2ccco2)cc1Cl	0.8	72.1*	0.2	-0.1
N#Cc1ccccc1OCC(=O)N1N=C(c2cccs2)CC1c1ccco1 (configuration not stated)	0.1	nt	4.8	4.1
COC(=O)C1=C(C)NC(C)=C(C(=O)OC)C1/C=C/c1ccccc1	0.3	19.9	3.4	2.0
NC(=O)c1ccsc1NC(=O)COC(=O)c1ccccc1NCc1ccco1	-0.8	95.6*	1.7	0.9
CCOCCCNC(=O)c1c(N)n(-c2ccc3c(c2)OCO3)c2nc3ccccc3nc12	0.2	72.8*	0.4	1.5
CCOC(=O)C(=O)NCC(c1ccco1)S(=O)(=O)c1cccs1 (configuration not stated)	-1.0	nt	0.1	-1.3
CC(C)(C)NC(=O)NC(=O)CN1CCN(c2ncc(C(F)(F)F)cc2Cl)CC1	-0.4	78.2*	-2.8	-1.8
COc1cc(N/N=C(\C)c2ccc(O)c(C)c2)nc(-c2ccccc2)n1	-0.1	-3.0	6.1	0.3
CCCCCCCCNc1ncnc2ccccc12	-0.4	80.8*	-4.2	7.6
Cn1c(=O)c2ncn(CC(=O)Nc3cccc(-c4nc5ccccc5s4)c3)c2n(C)c1=O	0.2	81.6*	17.3	5.6
CCCC(=O)Nc1ccccc1N1CCN(C(=O)C(C)C)CC1	-0.6	7.9	-0.5	-0.1
